ChEMBL document CHEMBL1123419, “Synthesis and antiviral activity of sulfonamidobenzophenone oximes and sulfonamidobenzamides” (1986)
Converted amounts (≈) assume the structure as drawn.

Columns and labels:
Poliovirus 1 = test: microbe, parasite or virus in culture; assay type: functional; conditions: Enterovirus C; read-out: ED50 (the source's name)
Enterovirus [1] = test: Antiviral activity against rhinovirus 10 using plaque-inhibition assay; assay type: functional; conditions: read-out: ED50 (the source's name)
Outline: (§1)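 Plaque reduction: confluent monolayers were infected with 100-200 PFU. Hela (Ohio) cells were used for rhinoviruses 10 and 1A and coxsackieviruses B4 and A9, CV-1 for poliovirus type 1 Mahoney, and LLC-MK2 for enterovirus 70. Cells were overlaid with 2.0% agar in MEM plus 4% FBS containing serial compound concentrations. Incubation was 37 °C for polio/coxsackie and 33 °C for rhino/enterovirus, with a neutral red (0.004%) second overlay. ED50 was taken from the dose-response curve.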

CV-1 = test: Chemotherapeutic index in CV-1 cells (chemotherapeutic index=50% cytotoxic dose/50% effective dose).; assay type: functional, Cercopithecidae
Outline: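 Index = 50% cytotoxic dose / 50% plaque-inhibition dose. For cytotoxicity, 200 cells/mL in suspension were mixed with 10% FBS MEM carrying serial compound dilutions and incubated 7 days at 37 °C under 5% CO2. Colonies were stained with 1% crystal violet and counted, and the 50% cytotoxic dose was read from the dose-response curve.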

HeLa [2] = test: Antiviral activity was measured against Hela cells injected with coxsackie virus type B4; assay type: functional, Homo sapiens
Outline: as §1

HeLa [3] = test: Antiviral activity was measured against Hela cells injected with rhinovirus 19; assay type: functional, Homo sapiens
Outline: (§2)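 Rhinovirus spectrum in Hela cells: infected cultures were kept 3 days at 33 °C, stained with crystal violet and examined microscopically for cytopathic effect. The end point was 50% inhibition.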

LLC-MK2 = test: Antiviral activity was measured against LLC-MK2 cells injected with enterovirus 70; assay type: functional, Cercopithecidae
Outline: as §1

HeLa [4] = test: Antiviral activity was measured against Hela cells injected with rhinovirus 10; assay type: functional, Homo sapiens
Outline: as §2

HeLa [5] = test: Antiviral activity was measured against Hela cells injected with rhinovirus 1A; assay type: functional, Homo sapiens
Outline: as §2

Enterovirus [6] = test: Antiviral activity against rhinovirus 1A using plaque-inhibition assay; assay type: functional; conditions: read-out: ED50 (the source's name)
Outline: as §1

CN(C)S(=O)(=O)Nc1cccc(NC(=O)c2ccccc2)c1
EC50 (Poliovirus 1): 20 µg/mL (≈ 62.6 µM)

O=C(Nc1ccccc1)c1cccc(NS(=O)(=O)c2ccccc2)c1
EC50 (Poliovirus 1): 17 µg/mL (≈ 48.2 µM)

CN(C)S(=O)(=O)Nc1cccc(/C(=N/O)c2ccccc2)c1
EC50 (Enterovirus [1]): 0.54 µg/mL (≈ 1.69 µM)
EC50 (Poliovirus 1): 0.79 µg/mL (≈ 2.47 µM)
Chemotherapeutic index (CV-1): 24

CC(=O)c1ccccc1NC(=O)c1cccc(NS(=O)(=O)C(C)C)c1
EC50 (Poliovirus 1): 5 µg/mL (≈ 13.9 µM)

CCOc1ccc(/C(=N\O)c2cccc(NS(=O)(=O)N(C)C)c2)cc1
EC50 (Poliovirus 1): 5.5 µg/mL (≈ 15.1 µM)

COc1ccc(/C(=N\O)c2cccc(NS(=O)(=O)N(C)C)c2)cc1
EC50 (Enterovirus [1]): 0.29 µg/mL (≈ 0.83 µM)
ED50 (HeLa [2]): 0.64 µg/mL (≈ 1.83 µM)
EC50 (Poliovirus 1): 0.26 µg/mL (≈ 0.744 µM)
ED50 (HeLa [3]): 0.44 µg/mL (≈ 1.26 µM)
Chemotherapeutic index (CV-1): 56
ED50 (LLC-MK2): 0.75 µg/mL (≈ 2.15 µM)
ED50 (HeLa [4]): 0.26 µg/mL (≈ 0.744 µM)
ED50 (HeLa [5]): 0.29 µg/mL (≈ 0.83 µM)

CC(C)S(=O)(=O)Nc1cccc(C(=O)NCc2ccccc2)c1
EC50 (Poliovirus 1): > 50 µg/mL

CN(C)S(=O)(=O)Nc1cccc(C(=O)Nc2cccc(Cl)c2)c1
EC50 (Poliovirus 1): 1.5 µg/mL (≈ 4.24 µM)

COc1ccc(/C(=N/O)c2cccc(NS(=O)(=O)N(C)C)c2)c(OC)c1
EC50 (Enterovirus [1]): 4 µg/mL (≈ 10.5 µM)
EC50 (Poliovirus 1): 19.5 µg/mL (≈ 51.4 µM)
Chemotherapeutic index (CV-1): 1.8

COc1ccc(/C(=N\O)c2cccc(NS(=O)(=O)N(C)C)c2)cc1OC
EC50 (Poliovirus 1): 0.55 µg/mL (≈ 1.45 µM)

CN(C)S(=O)(=O)Nc1ccccc1C(=O)Nc1ccccc1
EC50 (Poliovirus 1): 25 µg/mL (≈ 78.3 µM)

CN(C)S(=O)(=O)Nc1cccc(C(=O)Nc2ccccc2)c1
EC50 (Poliovirus 1): 4 µg/mL (≈ 12.5 µM)

Cc1ccc(/C(=N\O)c2cccc(NS(=O)(=O)N(C)C)c2)cc1
EC50 (Enterovirus [1]): 0.41 µg/mL (≈ 1.23 µM)
EC50 (Poliovirus 1): 0.44 µg/mL (≈ 1.32 µM)
Chemotherapeutic index (CV-1): 86

CC(C)S(=O)(=O)Nc1cccc(C(=O)Nc2ccccc2N)c1
EC50 (Poliovirus 1): > 50 µg/mL

CN(C(=O)c1ccc(NS(=O)(=O)N(C)C)cc1)c1ccc(Cl)cc1
EC50 (Poliovirus 1): > 25 µg/mL

CN(C)S(=O)(=O)Nc1cccc(C(=O)Nc2ccc(C#N)cc2)c1
EC50 (Poliovirus 1): 5 µg/mL (≈ 14.5 µM)

CN(C)S(=O)(=O)Nc1ccc(C(=O)Nc2ccccc2)cc1
EC50 (Poliovirus 1): 3 µg/mL (≈ 9.39 µM)

CC(C)S(=O)(=O)Nc1cccc(C(=O)Nc2ccccc2C(F)(F)F)c1
EC50 (Poliovirus 1): 0.6 µg/mL (≈ 1.55 µM)

CC(C)S(=O)(=O)Nc1cccc(C(=O)Nc2ccc(Cl)c(Cl)c2)c1
EC50 (Poliovirus 1): > 25 µg/mL

CC(C)S(=O)(=O)Nc1cccc(C(=O)Nc2cccc(CO)c2)c1
EC50 (Poliovirus 1): > 50 µg/mL

CC(C)S(=O)(=O)Nc1cccc(C(=O)Nc2nccs2)c1
EC50 (Poliovirus 1): 25 µg/mL (≈ 76.8 µM)

CN(C)S(=O)(=O)Nc1ccc(C(=O)Nc2ccccc2Cl)cc1
EC50 (Poliovirus 1): 6.2 µg/mL (≈ 17.5 µM)

CC(C)S(=O)(=O)n1c(N)nc2ccc(/C(=N\O)c3ccccc3)cc21 [ZINVIROXIME]
EC50 (Enterovirus [1]): 0.24 µg/mL (≈ 0.67 µM)
EC50 (Poliovirus 1): 0.14 µg/mL (≈ 0.391 µM)
Chemotherapeutic index (CV-1): 61

CCCCCCc1ccc(NC(=O)c2ccc(NS(=O)(=O)N(C)C)cc2)cc1
EC50 (Enterovirus [6]): 0.24 µg/mL (≈ 0.595 µM)
EC50 (Poliovirus 1): 0.16 µg/mL (≈ 0.396 µM)
Chemotherapeutic index (CV-1): 11

CC(C)S(=O)(=O)Nc1cccc(C(=O)Nc2cccc(O)c2)c1
EC50 (Poliovirus 1): 25 µg/mL (≈ 74.8 µM)

CC(C)S(=O)(=O)n1c(N)nc2ccc(/C(=N/O)c3ccccc3)cc21 [ENVIROXIME]
EC50 (Enterovirus [1]): 0.024 µg/mL (≈ 0.067 µM)
EC50 (Poliovirus 1): 0.032 µg/mL (≈ 0.0893 µM)

CC(C)S(=O)(=O)Nc1cccc(C(=O)Nc2ccc(F)cc2)c1
EC50 (Poliovirus 1): 4.2 µg/mL (≈ 12.5 µM)

CN(C)S(=O)(=O)Nc1cccc(/C(=N/O)c2ccc(Cl)cc2)c1
EC50 (Enterovirus [1]): 0.53 µg/mL (≈ 1.5 µM)
EC50 (Poliovirus 1): 0.46 µg/mL (≈ 1.3 µM)
Chemotherapeutic index (CV-1): 26

CN(C)S(=O)(=O)Nc1ccc(Cl)c(C(=O)Nc2ccc(Cl)cc2)c1
EC50 (Poliovirus 1): > 50 µg/mL

CCCCCc1ccc(NC(=O)c2ccc(NS(=O)(=O)N(C)C)cc2)cc1
EC50 (Enterovirus [6]): 0.51 µg/mL (≈ 1.31 µM)
EC50 (Poliovirus 1): 0.32 µg/mL (≈ 0.822 µM)
Chemotherapeutic index (CV-1): 4

CC(C)S(=O)(=O)Nc1cccc(C(=O)NC(C)(C)C)c1
EC50 (Poliovirus 1): > 50 µg/mL

CN(C)S(=O)(=O)Nc1ccc(C(=O)Nc2cccc(Cl)c2)cc1
EC50 (Poliovirus 1): 1.6 µg/mL (≈ 4.52 µM)

COc1ccc(/C(=N\O)c2cccc(NS(=O)(=O)N(C)C)c2)c(OC)c1
EC50 (Enterovirus [1]): 0.89 µg/mL (≈ 2.35 µM)
EC50 (Poliovirus 1): 1 µg/mL (≈ 2.64 µM)
Chemotherapeutic index (CV-1): 28

COc1ccc(/C(=N/O)c2cccc(NS(=O)(=O)N(C)C)c2)cc1
EC50 (Enterovirus [1]): 5.4 µg/mL (≈ 15.5 µM)
EC50 (Poliovirus 1): 7.6 µg/mL (≈ 21.8 µM)
Chemotherapeutic index (CV-1): 3.4

Cc1ccc(NC(=O)c2ccc(NS(=O)(=O)N(C)C)cc2)cc1
EC50 (Enterovirus [6]): 0.38 µg/mL (≈ 1.14 µM)
EC50 (Poliovirus 1): 0.54 µg/mL (≈ 1.62 µM)
Chemotherapeutic index (CV-1): 370

Cc1cccc(NC(=O)c2ccc(NS(=O)(=O)N(C)C)cc2)c1
EC50 (Poliovirus 1): 2.3 µg/mL (≈ 6.9 µM)

O=C(Nc1ccccc1)c1cccc(NS(=O)(=O)N2CCCC2)c1
EC50 (Poliovirus 1): 6.4 µg/mL (≈ 18.5 µM)

CC(C)S(=O)(=O)Nc1cccc(C(=O)NCc2ccco2)c1
EC50 (Poliovirus 1): > 50 µg/mL

CN(C)S(=O)(=O)Nc1cccc(/C(=N/O)c2cccc(CO)c2)c1
EC50 (Enterovirus [1]): 1.6 µg/mL (≈ 4.58 µM)
EC50 (Poliovirus 1): 0.5 µg/mL (≈ 1.43 µM)
Chemotherapeutic index (CV-1): 20
